Laboratory results taken from ChEMBL document CHEMBL1137474, “Synthesis, DNA binding, and cytotoxicity studies of pyrrolo[2,1-c][1,4]benzodiazepine-anthraquinone conjugates” (Bioorg Med Chem, 2007).

Experiments:
[1] = test system: COLO 205; assay: Cytotoxicity against human Colo205 cells by sulforhodamine B assay; type: functional, cell-based
Procedure, shortened: (§1)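 Cells in RPMI 1640 with 10% FBS and 2 mM L-glutamine, seeded at densities suited to doubling time, preincubated 24 h at 37 °C, 5% CO2. Drug added for a further 48 h. Fixed with cold TCA (final 10%) for 60 min at 4 °C, then SRB-stained. Bound dye eluted with 10 mM Tris base and read at 540 nm (690 nm reference). Growth taken relative to control wells. IC50 read from dose-response graphs. Triplicate wells, three repeat experiments.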

[2] = test system: SiHa; assay: Cytotoxicity against human SiHa cells by sulforhodamine B assay; type: functional, cell-based; procedure, shortened: as §1
[3] = test system: A2780; assay: Cytotoxicity against human A2780 cells by sulforhodamine B assay; type: functional, cell-based; procedure, shortened: as §1
[4] = test system: MCF7; assay: Cytotoxicity against human MCF7 cells by sulforhodamine B assay; type: functional, cell-based; procedure, shortened: as §1
[5] = test system: HOP-62; assay: Cytotoxicity against human Hop62 cells by sulforhodamine B assay; type: functional, cell-based; procedure, shortened: as §1
[6] = test system: PC-3; assay: Cytotoxicity against human PC3 cells by sulforhodamine B assay; type: functional, cell-based; procedure, shortened: as §1
[7] = test system: ZR-75-1; assay: Cytotoxicity against human ZR-75-1 cells by sulforhodamine B assay; type: functional, cell-based; procedure, shortened: as §1
[8] = test system: DNA; assay: Binding affinity for calf thymus DNA at 20 uM after 18 hrs by thermal denaturation assay; type: nucleic-acid assay; conditions: Bos taurus

Compound | IC50 [1] | IC50 [2] | IC50 [3] | IC50 [4] | IC50 [5] | IC50 [6] | IC50 [7] | ΔTm [8]
COc1cc2c(cc1OCCCC(=O)Nc1cccc3c1C(=O)c1ccccc1C3=O)N=C[C@@H]1CCCN1C2=O | 1800 nM | 1800 nM | 500 nM | 1400 nM | 800 nM | 800 nM | 500 nM | 9.1 °C
COc1cc2c(cc1OCCCCC(=O)Nc1cccc3c1C(=O)c1ccccc1C3=O)N=C[C@@H]1CCCN1C2=O | < 1000 nM | 1200 nM | 500 nM | 600 nM | 1000 nM | 800 nM | 500 nM | 5.2 °C
COc1cc2c(cc1OCCCCOc1ccc(OCCCCOc3cc4c(cc3OC)C(=O)N3CCC[C@H]3C=N4)c3c1C(=O)c1ccccc1C3=O)N=C[C@@H]1CCCN1C2=O | 10000 nM | 9000 nM | 10000 nM | 9000 nM | – | 7000 nM | – | 1.6 °C
COc1cccc2c1C(=O)c1c(O)c3c(c(O)c1C2=O)C[C@@](O)(C(=O)CO)C[C@@H]3O[C@H]1C[C@H](N)[C@H](O)[C@H](C)O1 [DOXORUBICIN] | 2000 nM | 1500 nM | 500 nM | 500 nM | 1000 nM | 500 nM | 600 nM | –
COc1cc2c(cc1OCCCCCOc1ccc(OCCCCCOc3cc4c(cc3OC)C(=O)N3CCC[C@H]3C=N4)c3c1C(=O)c1ccccc1C3=O)N=C[C@@H]1CCCN1C2=O | < 1000 nM | 800 nM | 500 nM | 1200 nM | 1400 nM | 1000 nM | 1500 nM | 6 °C
COc1cc2c(cc1OCCCOc1ccc(OCCCOc3cc4c(cc3OC)C(=O)N3CCC[C@H]3C=N4)c3c1C(=O)c1ccccc1C3=O)N=C[C@@H]1CCCN1C2=O | < 1000 nM | 800 nM | 600 nM | 600 nM | < 1000 nM | 600 nM | 500 nM | 17.9 °C
